Experimental data as given in ChEMBL document CHEMBL3352109, “Synthesis and antifungal activity of substituted salicylaldehyde hydrazones, hydrazides and sulfohydrazides” (Bioorg Med Chem, 2014).
≈ marks a conversion by molar mass, not a printed value. Calls of active or inactive are those of the source. No cut-off for these calls is given here.

What was measured:
Candida albicans [1] = test: Antifungal activity against Candida albicans ATCC 10231 by NCCLS method; type: functional
In short: (§1)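 Broth dilution per NCCLS yeast reference method, in HEPES-buffered RPMI with 1% DMSO. MIC80 is the lowest concentration giving more than 80% growth inhibition versus positive (no-drug) controls. Read by visual scoring, not absorbance. Highest level tested 125 µg/mL.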

Nakaseomyces glabratus [2] = test: Antifungal activity against Candida glabrata ATCC 48435 by NCCLS method; type: functional; in short: as §1
Candida albicans [3] = test: Antifungal activity against Candida albicans ATCC 10231 at 125 ug/ml by NCCLS method; type: functional, organism-based
Nakaseomyces glabratus [4] = test: Antifungal activity against Candida glabrata ATCC 48435 at 125 ug/ml by NCCLS method; type: functional, organism-based

Row | Compound | MIC80 (Candida albicans [1]) | MIC80 (Nakaseomyces glabratus [2]) | Activity (Candida albicans [3]) | Activity (Nakaseomyces glabratus [4])
1 | N/N=C/c1cc(Cl)ccc1O | 62 µg/mL (≈ 363 µM) | 31 µg/mL (≈ 182 µM) |  | 
2 | COc1ccc(S(=O)(=O)N/N=C/c2ccccc2O)cc1 |  |  | inactive | inactive
3 | Cc1ccc(O)c(/C=N/NS(=O)(=O)c2ccc(Br)cc2)c1 |  |  | inactive | inactive
4 | Oc1ccc(Br)cc1/C=N/Nc1ccccc1 | 31 µg/mL (≈ 106 µM) | 31 µg/mL (≈ 106 µM) |  | 
5 | Oc1ccc(Cl)cc1/C=N/Nc1ccccc1 | 31 µg/mL (≈ 126 µM) | 31 µg/mL (≈ 126 µM) |  | 
6 | Cc1ccc(O)c(/C=N/Nc2ccccc2)c1 | 62 µg/mL (≈ 274 µM) | 8 µg/mL (≈ 35.4 µM) |  | 
7 | O=C(N/N=C/c1cc(Br)ccc1O)c1ccc([N+](=O)[O-])cc1 | 1 µg/mL (≈ 2.75 µM) | 2 µg/mL (≈ 5.49 µM) |  | 
8 | O=C(N/N=C/c1cc(Br)ccc1O)c1ccccc1O | 8 µg/mL (≈ 23.9 µM) | 62 µg/mL (≈ 185 µM) |  | 
9 | O=C(N/N=C/c1cc(Br)ccc1O)c1ccc(O)cc1 | 125 µg/mL (≈ 373 µM) | 62 µg/mL (≈ 185 µM) |  | 
10 | CC(C)(C)c1cccc(/C=N/N)c1O | 125 µg/mL (≈ 650 µM) | 62 µg/mL (≈ 322 µM) |  | 
11 | O=C(N/N=C/c1cc(Br)cc(Br)c1O)c1ccc([N+](=O)[O-])cc1 | 1 µg/mL (≈ 2.26 µM) | 125 µg/mL (≈ 282 µM) |  | 
12 | O=[N+]([O-])c1ccc(N/N=C/c2ccc(O)cc2O)c([N+](=O)[O-])c1 | inactive | inactive |  | 
13 | Oc1c(Br)cc(Br)cc1/C=N/Nc1ccccc1 | inactive | 62 µg/mL (≈ 168 µM) |  | 
14 | Cc1ccc(O)c(/C=N/NS(=O)(=O)c2ccc3ccccc3c2)c1 |  |  | inactive | inactive
15 | N/N=C/c1cc(Br)ccc1O | 31 µg/mL (≈ 144 µM) | 62 µg/mL (≈ 288 µM) |  | 
16 | C(=N\Nc1ccccc1)/c1ccc(/C=N/Nc2ccccc2)cc1 | inactive | 125 µg/mL (≈ 398 µM) |  | 
17 | CC(C)(C)c1cccc(/C=N/NC(=O)c2ccccc2)c1O | inactive | inactive |  | 
18 | O=[N+]([O-])c1ccc(N/N=C/c2ccccc2O)cc1 | 125 µg/mL (≈ 486 µM) | 4 µg/mL (≈ 15.5 µM) |  | 
19 | O=Cc1ccc(/C=N/Nc2ccc([N+](=O)[O-])cc2[N+](=O)[O-])cc1 | inactive | inactive |  | 
20 | N/N=C/c1cc(Br)cc(Br)c1O | 16 µg/mL (≈ 54.4 µM) | 8 µg/mL (≈ 27.2 µM) |  | 
21 | O=C(N/N=C/c1ccc(O)cc1O)c1ccc([N+](=O)[O-])cc1 | inactive | 0.5 µg/mL (≈ 1.66 µM) |  | 
22 | O=C(N/N=C/c1ccc(O)cc1O)c1ccccc1 | 31 µg/mL (≈ 121 µM) | 1 µg/mL (≈ 3.9 µM) |  | 

Row | Compound | MIC80 (Candida albicans [1]) | MIC80 (Nakaseomyces glabratus [2]) | Activity (Candida albicans [3]) | Activity (Nakaseomyces glabratus [4])
23 | Cc1ccc(C)c(N/N=C/c2ccccc2O)c1 | inactive | inactive |  | 
24 | O=C(N/N=C/c1cc(Cl)cc(Cl)c1O)c1ccccc1 | 8 µg/mL (≈ 25.9 µM) | 16 µg/mL (≈ 51.8 µM) |  | 
25 | COc1ccc(S(=O)(=O)N/N=C/c2cc(Cl)ccc2O)cc1 |  |  | inactive | inactive
26 | O=C(N/N=C/c1cc([N+](=O)[O-])ccc1O)c1ccc([N+](=O)[O-])cc1 | inactive | 16 µg/mL (≈ 48.4 µM) |  | 
27 | O=S(=O)(N/N=C/c1cc(Cl)ccc1O)c1ccc2ccccc2c1 |  |  | inactive | inactive
28 | O=C(N/N=C/c1cc(Br)ccc1O)c1ccccc1 | 2 µg/mL (≈ 6.27 µM) | 2 µg/mL (≈ 6.27 µM) |  | 
29 | O=[N+]([O-])c1ccc(N/N=C/c2ccccc2O)c([N+](=O)[O-])c1 | inactive | inactive |  | 
30 | O=C(N/N=C/c1cccc(Br)c1O)c1ccc([N+](=O)[O-])cc1 | 31 µg/mL (≈ 85.1 µM) | 31 µg/mL (≈ 85.1 µM) |  | 
31 | O=C(N/N=C/c1cccc(Br)c1O)c1ccccc1 | 4 µg/mL (≈ 12.5 µM) | 2 µg/mL (≈ 6.27 µM) |  | 
32 | N/N=C/c1cc(Cl)cc(Cl)c1O | 16 µg/mL (≈ 78 µM) | 62 µg/mL (≈ 302 µM) |  | 
33 | COc1ccc(O)c(/C=N/Nc2ccccc2)c1 | 31 µg/mL (≈ 128 µM) | 31 µg/mL (≈ 128 µM) |  | 
34 | O=S(=O)(N/N=C/c1cc(Br)ccc1O)c1ccc(Br)cc1 |  |  | inactive | inactive
35 | COc1ccc(S(=O)(=O)N/N=C/c2cc(Br)ccc2O)cc1 |  |  | inactive | inactive
36 | Cc1ccc(O)c(/C=N/NC(=O)c2ccccc2O)c1 | 16 µg/mL (≈ 59.2 µM) | inactive |  | 
37 | Cc1ccc(O)c(/C=N/NS(=O)(=O)c2ccc([N+](=O)[O-])cc2)c1 |  |  | inactive | inactive
38 | COc1ccc(O)c(/C=N/NS(=O)(=O)c2ccc(Br)cc2)c1 |  |  | inactive | inactive
39 | Oc1ccccc1/C=N/Nc1ccccc1 | 16 µg/mL (≈ 75.4 µM) | 16 µg/mL (≈ 75.4 µM) |  | 
40 | O=C(N/N=C/c1ccc(/C=N/NC(=O)c2ccc([N+](=O)[O-])cc2)cc1)c1ccc([N+](=O)[O-])cc1 | inactive | inactive |  | 
41 | CC(C)(C)c1cccc(/C=N/Nc2ccccc2)c1O | inactive | inactive |  | 
42 | O=[N+]([O-])c1ccc(O)c(/C=N/NS(=O)(=O)c2ccccc2)c1 |  |  | inactive | inactive
43 | O=S(=O)(N/N=C/c1cc(Br)ccc1O)c1ccccc1 |  |  | inactive | inactive
44 | O=[N+]([O-])c1ccc(N/N=C/c2cc(Br)ccc2O)cc1 | inactive | inactive |  | 

Row | Compound | MIC80 (Candida albicans [1]) | MIC80 (Nakaseomyces glabratus [2]) | Activity (Candida albicans [3]) | Activity (Nakaseomyces glabratus [4])
45 | COc1ccc(S(=O)(=O)N/N=C/c2cc([N+](=O)[O-])ccc2O)cc1 |  |  | inactive | inactive
46 | COc1ccc(O)c(/C=N/NC(=O)c2ccccc2O)c1 | 16 µg/mL (≈ 55.9 µM) | 16 µg/mL (≈ 55.9 µM) |  | 
47 | O=[N+]([O-])c1ccc(O)c(/C=N/NS(=O)(=O)c2ccc(Br)cc2)c1 |  |  | inactive | inactive
48 | Oc1c(Cl)cc(Cl)cc1/C=N/Nc1ccccc1 | 125 µg/mL (≈ 445 µM) | 125 µg/mL (≈ 445 µM) |  | 
49 | O=C(N/N=C/c1cc([N+](=O)[O-])cc([N+](=O)[O-])c1O)c1ccccc1 | inactive | inactive |  | 
50 | O=[N+]([O-])c1ccc(N/N=C/c2cccc(Br)c2O)cc1 | inactive | inactive |  | 
51 | Cc1ccc(S(=O)(=O)N/N=C/c2cc(Cl)ccc2O)cc1 |  |  | inactive | inactive
52 | Cc1ccc(S(=O)(=O)N/N=C/c2cc([N+](=O)[O-])ccc2O)cc1 |  |  | inactive | inactive
53 | Cc1ccc(O)c(/C=N/NC(=O)c2ccc(O)cc2)c1 | inactive | 1 µg/mL (≈ 3.7 µM) |  | 
54 | O=[N+]([O-])c1ccc(N/N=C/c2cc([N+](=O)[O-])ccc2O)cc1 | 125 µg/mL (≈ 414 µM) | 62 µg/mL (≈ 205 µM) |  | 
55 | N/N=C/c1cc([N+](=O)[O-])ccc1O | inactive | 31 µg/mL (≈ 171 µM) |  | 
56 | O=[N+]([O-])c1ccc(O)c(/C=N/Nc2ccccc2)c1 | 31 µg/mL (≈ 121 µM) | 16 µg/mL (≈ 62.2 µM) |  | 
57 | O=C(N/N=C/c1cc(Cl)ccc1O)c1ccc(O)cc1 | inactive | 62 µg/mL (≈ 213 µM) |  | 
58 | CC(C)(C)c1ccc(C(=O)N/N=C/c2ccccc2O)cc1 | 4 µg/mL (≈ 13.5 µM) | 125 µg/mL (≈ 422 µM) |  | 
59 | COc1ccc(O)c(/C=N/NC(=O)c2ccc(O)cc2)c1 | inactive | 4 µg/mL (≈ 14 µM) |  | 
60 | O=C(N/N=C/c1ccccc1O)c1ccccc1 [SALICYLALDEHYDE BENZOYL HYDRAZONE] | 2 µg/mL (≈ 8.32 µM) | 1 µg/mL (≈ 4.16 µM) |  | 
61 | O=[N+]([O-])c1ccc(S(=O)(=O)N/N=C/c2ccccc2O)cc1 |  |  | inactive | inactive
62 | O=[N+]([O-])c1ccc(N/N=C/c2cc(Cl)ccc2O)cc1 | inactive | 62 µg/mL (≈ 213 µM) |  | 
63 | O=C(N/N=C/c1ccc(/C=N/NC(=O)c2ccccc2)cc1)c1ccccc1 | inactive | inactive |  | 
64 | O=S(=O)(N/N=C/c1cc(Cl)ccc1O)c1ccc(Br)cc1 |  |  | inactive | inactive
65 | O=S(=O)(N/N=C/c1ccccc1O)c1ccc(Br)cc1 |  |  | inactive | inactive
66 | O=S(=O)(N/N=C/c1cc(Cl)ccc1O)c1ccccc1 |  |  | inactive | inactive

Row | Compound | MIC80 (Candida albicans [1]) | MIC80 (Nakaseomyces glabratus [2]) | Activity (Candida albicans [3]) | Activity (Nakaseomyces glabratus [4])
67 | O=S(=O)(N/N=C/c1ccccc1O)c1ccc2ccccc2c1 |  |  | inactive | inactive
68 | N/N=C/c1ccc(O)cc1O | 62 µg/mL (≈ 407 µM) | 31 µg/mL (≈ 204 µM) |  | 
69 | Oc1c(Br)cccc1/C=N/Nc1ccccc1 | 8 µg/mL (≈ 27.5 µM) | 16 µg/mL (≈ 55 µM) |  | 
70 | O=C(N/N=C/c1cc(Cl)ccc1O)c1ccc([N+](=O)[O-])cc1 | 16 µg/mL (≈ 50 µM) | 62 µg/mL (≈ 194 µM) |  | 
71 | O=[N+]([O-])c1ccc(N/N=C/c2cc(Br)cc(Br)c2O)cc1 | inactive | 62 µg/mL (≈ 149 µM) |  | 
72 | O=C(N/N=C/c1cc(Cl)ccc1O)c1ccccc1O | 8 µg/mL (≈ 27.5 µM) | inactive |  | 
73 | Cc1ccc(O)c(/C=N/Nc2ccc([N+](=O)[O-])cc2)c1 | inactive | inactive |  | 
74 | O=C(N/N=C/c1ccccc1O)c1ccc(O)cc1 | inactive | 4 µg/mL (≈ 15.6 µM) |  | 
75 | COc1ccc(O)c(/C=N/NC(=O)c2ccccc2)c1 | 4 µg/mL (≈ 14.8 µM) | 0.5 µg/mL (≈ 1.85 µM) |  | 
76 | Oc1ccccc1/C=N/N=C/c1ccccc1O | inactive | inactive |  | 
77 | O=C(N/N=C/c1cc([N+](=O)[O-])ccc1O)c1ccccc1 | 16 µg/mL (≈ 56.1 µM) | 16 µg/mL (≈ 56.1 µM) |  | 
78 | CC(C)(C)c1cccc(/C=N/NC(=O)c2ccc([N+](=O)[O-])cc2)c1O | 31 µg/mL (≈ 90.8 µM) | 125 µg/mL (≈ 366 µM) |  | 
79 | O=[N+]([O-])c1ccc(N/N=C/c2cc(Cl)cc(Cl)c2O)cc1 | inactive | 62 µg/mL (≈ 190 µM) |  | 
80 | O=C(N/N=C/c1ccccc1O)c1ccccc1O | 16 µg/mL (≈ 62.4 µM) | 8 µg/mL (≈ 31.2 µM) |  | 
81 | O=C(N/N=C/c1cc(Br)cc(Br)c1O)c1ccccc1 | 8 µg/mL (≈ 20.1 µM) | 31 µg/mL (≈ 77.9 µM) |  | 
82 | COc1ccc(O)c(/C=N/NC(=O)c2ccc([N+](=O)[O-])cc2)c1 | 125 µg/mL (≈ 396 µM) | 2 µg/mL (≈ 6.34 µM) |  | 
83 | O=C(N/N=C/c1cc(Cl)cc(Cl)c1O)c1ccc([N+](=O)[O-])cc1 | 31 µg/mL (≈ 87.5 µM) | 125 µg/mL (≈ 353 µM) |  | 
84 | CC(C)(C)c1cccc(/C=N/Nc2ccc([N+](=O)[O-])cc2)c1O | inactive | inactive |  | 
85 | O=[N+]([O-])c1ccc(N/N=C/c2ccc(O)cc2O)cc1 | inactive | 1 µg/mL (≈ 3.66 µM) |  | 
86 | Oc1ccc(/C=N/Nc2ccccc2)c(O)c1 | 31 µg/mL (≈ 136 µM) | 2 µg/mL (≈ 8.76 µM) |  | 
